Source: ChEMBL document CHEMBL1811865, “NSAID-derived γ-secretase modulation requires an acidic moiety on the carbazole scaffold” (Bioorg Med Chem, 2011)
The source made the active and inactive calls. The rule behind the calls is not given here.

Experiments:
[1] = target: Gamma-secretase; assay: Modulation of gamma-secretase activity in human H4 cells expressing APP695 assessed as increase in amyloid beta38 production after 20 to 24 hrs by liquid phase electrochemiluminescence assay; format: cell-based
In short: (§1)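 Aβ-lowering assay in H4 APPΔ9 cells. Secreted Aβ isoforms (Aβ38, Aβ40, Aβ42) were quantified by liquid phase electrochemiluminescence (LPECL). Dose-response testing was capped at 100 μM to avoid micelle formation by the amphiphilic acids. EC50 values were derived from the curves, and the response at 100 μM was reported where EC50 could not be determined.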

[2] = target: Gamma-secretase; assay: Modulation of gamma-secretase activity in human H4 cells expressing APP695 assessed as increase in amyloid beta40 production after 20 to 24 hrs by liquid phase electrochemiluminescence assay; format: cell-based; in short: as §1
[3] = target: Gamma-secretase; assay: Modulation of gamma-secretase activity in human H4 cells expressing APP695 assessed as increase in amyloid beta42 production after 20 to 24 hrs by liquid phase electrochemiluminescence assay; format: cell-based; in short: as §1
[4] = system: H4; assay: Cytotoxicity against human H4 cells assessed as cell viability at 80 uM by MTS assay; format: cell-based; conditions: h4, 80 µM
In short: (§2)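 Viability of H4 APPΔ9 cells was read by a colorimetric cell proliferation assay based on bioreduction of MTS (Owen's reagent) to formazan.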

[5] = target: T1, Gamma-secretase (Homo sapiens) (UniProt Q96BI3+Q9NZ42+Q8WW43+P49768+Q92542+P49810); assay: Modulation of gamma-secretase activity in human H4 cells expressing APP695 assessed as increase in amyloid beta38 production at 100 uM after 20 to 24 hrs by liquid phase electrochemiluminescence assay; format: cell-based; in short: as §1
[6] = target: T1, Gamma-secretase (Homo sapiens); assay: Modulation of gamma-secretase activity in human H4 cells expressing APP695 assessed as increase in amyloid beta40 production at 100 uM after 20 to 24 hrs by liquid phase electrochemiluminescence assay; format: cell-based; in short: as §1
[7] = system: H4; assay: Cytotoxicity against human H4 cells assessed as cell viability at 20 uM by MTS assay; format: cell-based; conditions: h4, 20 µM; in short: as §2
[8] = system: Mus musculus; assay: Antialzheimer activity in APP Swedish mutant transgenic C57/BLg mouse assessed as change in amyloid beta42 level in brain at 10 mg/kg, po after 5 hrs; format: functional, organism-based; design: dose 10 mg/kg
[9] = Ratio of AUC in brain to AUC in plasma in APP Swedish mutant transgenic C57/BLg mouse at 10 mg/kg, po after 5 hrs; conditions: in vivo
[10] = system: H4; assay: Cytotoxicity against human H4 cells assessed as cell viability by MTS assay; format: cell-based; in short: as §2
[11] = Ratio of AUC in plasma to AUC in cerebrospinal fluid in rat; format: ADME, CSF/Plasma; conditions: in vivo
[12] = system: H4; assay: Cytotoxicity against human H4 cells assessed as cell viability at 160 uM by MTS assay; format: cell-based; conditions: h4, 160 µM; in short: as §2

| Compound | IC50 [3] | Activity [5] | Activity [6] | Activity [10] | also measured |
| --- | --- | --- | --- | --- | --- |
| CCCCCCCCn1c2ccccc2c2ccc(OC3=C(O)C(Cc4ccccc4)N(Cc4ccc5c(c4)OCO5)C3=O)cc21 (configuration not stated) | 24 µM | – | – | – | IC50 [1]: 31 µM; IC50 [2]: 32 µM; Activity [4]: Toxic |
| CCCCCCCCn1c2ccc(Cl)cc2c2ccc(CC)cc21 | – | inactive | inactive | – | EC50 [3]: 50 µM |
| CCCCCCCCn1c2ccccc2c2ccc(OCCN(C)C)cc21 | – | inactive | inactive | – | EC50 [3]: > 10 µM; Activity [7]: Toxic |
| CCCCCCCCn1c2ccccc2c2ccc(OCC(=O)OC(C)C)cc21 | – | inactive | inactive | – | EC50 [3]: 49 µM |
| CCCCCCCCn1c2ccccc2c2ccc(OCC(O)C(F)(F)F)cc21 (configuration not stated) | – | inactive | inactive | – | EC50 [3]: 12 µM |
| CCCCCCCCCCn1c2ccc(Cl)cc2c2ccc(C(C)C(=O)O)cc21 (configuration not stated) | – | – | – | – | Activity [8]: inactive; Ratio AUC [9]: < 0.1 |
| CCCCCCCCn1c2ccc(Cl)cc2c2ccc(C(C)C(=O)OCC)cc21 (configuration not stated) | – | inactive | inactive | – | EC50 [3]: 21 µM |
| CCCCCCCCn1c2ccccc2c2ccc(OC3=C(O)CNC3=O)cc21 | 28 µM | – | – | Non-toxic | EC50 [1]: 8 µM; IC50 [2]: 72 µM |
| CCCCCCCCn1c2ccccc2c2ccc(OCCC(=O)O)cc21 | > 80 µM | – | – | Non-toxic | EC50 [1]: > 80 µM; IC50 [2]: > 80 µM |
| CCCCCCCCn1c2ccccc2c2ccc(OCc3nn[nH]n3)cc21 | 113 µM | – | – | – | IC50 [1]: 165 µM; IC50 [2]: 102 µM |
| CCCCCCCCn1c2ccccc2c2ccc(OCCN)cc21 | – | – | – | Non-toxic | IC50 [1]: > 80 µM; IC50 [2]: > 80 µM; EC50 [3]: > 80 µM |
| CCCCCCCCn1c2ccccc2c2ccc(O)cc21 | > 80 µM | inactive | inactive | – | – |
| CCCCCCCCn1c2ccccc2c2ccc(OCC(=O)OCC)cc21 | 31 µM | inactive | inactive | – | – |
| CCCCCCCCn1c2ccccc2c2ccc(OCC(=O)O)cc21 | 19 µM | – | – | – | EC50 [1]: 24 µM |
| CCCCCCCCn1c2ccccc2c2ccc(OCCN(C(=O)C(F)(F)F)C(=O)C(F)(F)F)cc21 | > 80 µM | inactive | inactive | Non-toxic | – |
| CCCCCCCCn1c2ccccc2c2cc(CCC(=O)O)c(OCC(=O)O)cc21 | > 80 µM | inactive | inactive | – | – |
| CCCCCCCCn1c2ccc(Cl)cc2c2ccc(C(C)C(=O)O)cc21 (configuration not stated) | 6.9 µM | – | – | – | IC50 [1]: 100 µM; IC50 [2]: > 40 µM |
| CCCCCCCCn1c2ccc(Cl)cc2c2ccc(C(C)C(=O)OCc3ccccc3)cc21 (configuration not stated) | > 80 µM | inactive | inactive | Non-toxic | – |
| CCCCCCCCn1c2ccccc2c2cc(CO)c(OCCO)cc21 | 80 µM | inactive | inactive | – | – |

| Compound | IC50 [3] | Activity [5] | Activity [6] | Activity [10] | also measured |
| --- | --- | --- | --- | --- | --- |
| CCCCCCCCn1c2ccccc2c2ccc(OC3=C(O)COC3=O)cc21 | 37 µM | – | – | Non-toxic | EC50 [1]: 21 µM; IC50 [2]: > 80 µM |
| CCCCCCCCn1c2ccccc2c2ccc(OCCO)cc21 | > 40 µM | inactive | inactive | Non-toxic | – |
| CCCCCCCCn1c2ccccc2c2ccc(OCC(=O)OC)cc21 | 27 µM | inactive | inactive | Non-toxic | – |
| CCCCCCCCn1c2ccccc2c2ccc(OCCP(=O)(OCC)OCC)cc21 | – | inactive | inactive | – | EC50 [3]: 13 µM; Activity [4]: Toxic |
| CC(C(=O)O)c1ccc(-c2ccccc2)c(F)c1 (configuration not stated) [FLURBIPROFEN] | – | – | – | – | Ratio AUC [11]: 5.31 |
| CCCCCCCCn1c2ccccc2c2ccc(OCCS(=O)(=O)O)cc21 | > 80 µM | inactive | inactive | – | – |
| CCCCCCCCn1c2ccccc2c2cc(C=O)c(OCC(=O)O)cc21 | 32 µM | inactive | inactive | – | Activity [4]: Toxic |
| CCCCCCCCn1c2ccc(Cl)cc2c2ccc(C(C)C(=O)NS(C)(=O)=O)cc21 (configuration not stated) | – | inactive | inactive | – | EC50 [3]: 32 µM |
| CCCCCCCCn1c2ccccc2c2ccc(OCC(=O)OCC(C)C)cc21 | > 80 µM | inactive | inactive | Non-toxic | – |
| CCCCCCCCn1c2ccccc2c2ccc(Oc3ccccc3C(=O)O)cc21 | 38 µM | – | – | Non-toxic | EC50 [1]: 23 µM; IC50 [2]: > 80 µM |
| CCCCCCCCn1c2ccc(Cl)cc2c2ccc(C(C)CO)cc21 (configuration not stated) | – | inactive | inactive | – | EC50 [3]: 21 µM; Activity [4]: Toxic |
| CCCCCCCCn1c2ccccc2c2ccc(OCCNC=O)cc21 | > 80 µM | inactive | inactive | Non-toxic | – |
| CCCCCCCCn1c2ccccc2c2ccc(OCC(N)=O)cc21 | 104 µM | inactive | inactive | – | Activity [12]: Toxic |
| CCCCCCCCn1c2ccccc2c2cc(C=O)c(OCC(=O)OC)cc21 | 89 µM | inactive | inactive | Non-toxic | – |
| CCCCCCCCn1c2ccc(Cl)cc2c2ccc(C(C)C(=O)OC)cc21 (configuration not stated) | – | inactive | inactive | – | EC50 [3]: 15 µM |
| CCCCCCCCn1c2ccccc2c2ccc(OC(C)(C)C(=O)O)cc21 | > 40 µM | – | – | – | EC50 [1]: > 40 µM; IC50 [2]: > 40 µM; Activity [4]: Toxic |
| CCCCCCCCn1c2ccccc2c2ccc(OCC#N)cc21 | 252 µM | – | – | – | IC50 [1]: 74 µM; IC50 [2]: 105 µM |
| CCCCCCCCn1c2ccccc2c2ccc(OCC(=O)OC(C)(C)C)cc21 | – | inactive | inactive | Non-toxic | EC50 [3]: 19 µM |
